Tests used:
Rattus norvegicus [1] = experiment: Hypotensive activity in normotensive Wistar rat assessed as systolic blood pressure at 5 mg/kg, iv after 5 mins (Rvb=141.3 +/- 6.4 mmHg); type: functional, Artery
Rattus norvegicus [2] = experiment: Hypotensive activity in normotensive Wistar rat assessed as systolic blood pressure at 5 mg/kg, iv after 60 mins (Rvb=141.3 +/- 6.4 mmHg); type: functional, Artery
Rattus norvegicus [3] = experiment: Hypotensive activity in normotensive Wistar rat assessed as diastolic blood pressure at 5 mg/kg, iv after 60 mins (Rvb=126 +/- 4.6 mmHg); type: functional, Artery
Rattus norvegicus [4] = experiment: Hypotensive activity in normotensive Wistar rat assessed as systolic blood pressure at 5 mg/kg, iv after 30 mins (Rvb=138 +/- 0.9 mmHg); type: functional, Artery
Rattus norvegicus [5] = experiment: Hypotensive activity in normotensive Wistar rat assessed as systolic blood pressure at 5 mg/kg, iv after 60 mins (Rvb=138 +/- 0.9 mmHg); type: functional, Artery
Rattus norvegicus [6] = experiment: Hypotensive activity in normotensive Wistar rat assessed as diastolic blood pressure at 5 mg/kg, iv after 10 mins (Rvb=119 +/- 1.2 mmHg); type: functional, Artery
Rattus norvegicus [7] = experiment: Hypotensive activity in normotensive Wistar rat assessed as diastolic blood pressure at 5 mg/kg, iv after 60 mins (Rvb=119 +/- 1.2 mmHg); type: functional, Artery
Rattus norvegicus [8] = species on record: Rattus norvegicus; experiment: Selectivity for rat cerebral cortex alpha1 adrenergic receptor over rat cerebral cortex alpha2 adrenergic receptor; type: tissue-based
Procedure, shortened: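 Rat cerebral cortex membranes were prepared in 50 mM Tris–HCl pH 7.6, homogenized and spun twice at 20 000 g. Competition was against [3H]prazosin 0.2 nM (α1) or [3H]clonidine 2 nM (α2), with 7–8 concentrations from 10^-11 to 10^-4 M. Nonspecific binding was defined with phentolamine for the prazosin assay. After filtration, binding was read by scintillation counting in duplicate. Ki was calculated by Cheng–Prusoff, and selectivity was compared from the α1 and α2 Ki values.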

[9] = Selectivity ratio of Kb for alpha1B adrenoceptor in guinea pig spleen to Kb for Alpha-1D adrenoceptor in Wistar rat thoracic aorta; type: tissue-based
Procedure, shortened: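 Isolated-tissue antagonism assays were run in guinea-pig spleen (α1B) and in endothelium-denuded ~4 mm thoracic aortic rings from male Wistar rats weighing 200–350 g (α1D). Aortic rings sat in Krebs–Henseleit at 37 °C, pH 7.4, gassed with O2/CO2 19:1, at 2 g tension. Two cumulative noradrenaline curves were run 60 min apart, with 30 min antagonist incubation and continuous propranolol. Schild pA2 was taken as pKB, n ≥ 5.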

Rattus norvegicus [10] = experiment: Hypotensive activity in normotensive Wistar rat assessed as systolic blood pressure at 5 mg/kg, iv after 10 mins (Rvb=142.5 +/- 3.6 mmHg); type: functional, Artery
Rattus norvegicus [11] = experiment: Hypotensive activity in normotensive Wistar rat assessed as systolic blood pressure at 5 mg/kg, iv after 30 mins (Rvb=142.5 +/- 3.6 mmHg); type: functional, Artery
Rattus norvegicus [12] = experiment: Hypotensive activity in normotensive Wistar rat assessed as systolic blood pressure at 5 mg/kg, iv after 60 mins (Rvb=142.5 +/- 3.6 mmHg); type: functional, Artery
Rattus norvegicus [13] = experiment: Hypotensive activity in normotensive Wistar rat assessed as diastolic blood pressure at 5 mg/kg, iv after 5 mins (Rvb=127 +/- 8.1 mmHg); type: functional, Artery
Rattus norvegicus [14] = experiment: Hypotensive activity in normotensive Wistar rat assessed as diastolic blood pressure at 5 mg/kg, iv after 10 mins (Rvb=127 +/- 8.1 mmHg); type: functional, Artery
Rattus norvegicus [15] = experiment: Hypotensive activity in normotensive Wistar rat assessed as diastolic blood pressure at 5 mg/kg, iv after 20 mins (Rvb=127 +/- 8.1 mmHg); type: functional, Artery
Rattus norvegicus [16] = experiment: Hypotensive activity in normotensive Wistar rat assessed as diastolic blood pressure at 5 mg/kg, iv after 30 mins (Rvb=127 +/- 8.1 mmHg); type: functional, Artery
[17] = system: Alpha-1B adrenergic receptor (Cavia porcellus); experiment: Antagonist activity at Alpha-1B adrenoceptor in guinea pig spleen assessed as inhibition of noradrenaline-induced contraction after 30 mins
Rattus norvegicus [18] = experiment: Hypotensive activity in normotensive Wistar rat assessed as systolic blood pressure at 5 mg/kg, iv after 10 mins (Rvb=139 +/- 0.6 mmHg); type: functional, Artery
Rattus norvegicus [19] = experiment: Hypotensive activity in normotensive Wistar rat assessed as systolic blood pressure at 5 mg/kg, iv after 20 mins (Rvb=139 +/- 0.6 mmHg); type: functional, Artery
Rattus norvegicus [20] = experiment: Hypotensive activity in normotensive Wistar rat assessed as diastolic blood pressure at 5 mg/kg, iv after 20 mins (Rvb=120 +/- 1.7 mmHg); type: functional, Artery
Rattus norvegicus [21] = experiment: Hypotensive activity in normotensive Wistar rat assessed as diastolic blood pressure at 5 mg/kg, iv after 30 mins (Rvb=120 +/- 1.7 mmHg); type: functional, Artery
Rattus norvegicus [22] = experiment: Hypotensive activity in normotensive Wistar rat assessed as systolic blood pressure at 5 mg/kg, iv after 5 mins (Rvb=140.5 +/- 1.1 mmHg); type: functional, Artery
Rattus norvegicus [23] = experiment: Hypotensive activity in normotensive Wistar rat assessed as diastolic blood pressure at 5 mg/kg, iv after 10 mins (Rvb=125.5 +/- 0.6 mmHg); type: functional, Artery
Rattus norvegicus [24] = experiment: Hypotensive activity in normotensive Wistar rat assessed as diastolic blood pressure at 5 mg/kg, iv after 20 mins (Rvb=125.5 +/- 0.6 mmHg); type: functional, Artery
Rattus norvegicus [25] = experiment: Hypotensive activity in normotensive Wistar rat assessed as diastolic blood pressure at 5 mg/kg, iv after 30 mins (Rvb=125.5 +/- 0.6 mmHg); type: functional, Artery
Rattus norvegicus [26] = experiment: Hypotensive activity in normotensive Wistar rat assessed as diastolic blood pressure at 5 mg/kg, iv after 60 mins (Rvb=125.5 +/- 0.6 mmHg); type: functional, Artery
Rattus norvegicus [27] = experiment: Hypotensive activity in normotensive Wistar rat assessed as systolic blood pressure at 2.5 mg/kg, iv after 5 mins (Rvb=125.6 +/- 7.6 mmHg); type: functional, Artery
Rattus norvegicus [28] = experiment: Hypotensive activity in normotensive Wistar rat assessed as systolic blood pressure at 2.5 mg/kg, iv after 10 mins (Rvb=125.6 +/- 7.6 mmHg); type: functional, Artery
Rattus norvegicus [29] = experiment: Hypotensive activity in normotensive Wistar rat assessed as systolic blood pressure at 2.5 mg/kg, iv after 20 mins (Rvb=125.6 +/- 7.6 mmHg); type: functional, Artery
Rattus norvegicus [30] = experiment: Hypotensive activity in normotensive Wistar rat assessed as diastolic blood pressure at 2.5 mg/kg, iv after 5 mins (Rvb=107.2 +/- 7.3 mmHg); type: functional, Artery
Rattus norvegicus [31] = experiment: Hypotensive activity in normotensive Wistar rat assessed as diastolic blood pressure at 2.5 mg/kg, iv after 10 mins (Rvb=107.2 +/- 7.3 mmHg); type: functional, Artery
Rattus norvegicus [32] = experiment: Hypotensive activity in normotensive Wistar rat assessed as diastolic blood pressure at 2.5 mg/kg, iv after 20 mins (Rvb=107.2 +/- 7.3 mmHg); type: functional, Artery
Rattus norvegicus [33] = experiment: Hypotensive activity in normotensive Wistar rat assessed as diastolic blood pressure at 2.5 mg/kg, iv after 30 mins (Rvb=107.2 +/- 7.3 mmHg); type: functional, Artery
Rattus norvegicus [34] = experiment: Hypotensive activity in normotensive Wistar rat assessed as diastolic blood pressure at 2.5 mg/kg, iv after 60 mins (Rvb=107.2 +/- 7.3 mmHg); type: functional, Artery

`Cc1ccccc1N1CCN(CC(O)CN2CCC(c3ccccc3)(c3ccccc3)C2=O)CC1.Cl.Cl` (centres undefined) showed an Activity (Rattus norvegicus [1]) of 132.3 mmHg, an Activity (Rattus norvegicus [2]) of 116 mmHg and an Activity (Rattus norvegicus [3]) of 99 mmHg.
For `Cl.Cl.O=C1N(CC(O)CN2CCN(c3ccccc3C(F)(F)F)CC2)CCC1(c1ccccc1)c1ccccc1` (centres undefined), the Activity (Rattus norvegicus [4]) was 116 mmHg, the Activity (Rattus norvegicus [5]) was 111 mmHg and the Activity (Rattus norvegicus [6]) was 106.5 mmHg. It also gave an Activity (Rattus norvegicus [7]) of 100 mmHg.
`CCOc1ccccc1N1CCN(CC(O)CN2CCC(c3ccccc3)(c3ccccc3)C2=O)CC1.Cl.Cl` (centres undefined) gave a Selectivity ratio (Rattus norvegicus [8]) of 10, a Ratio [9] of 5.2 and an Activity (Rattus norvegicus [10]) of 118 mmHg. The Activity (Rattus norvegicus [11]) was 113.5 mmHg, the Activity (Rattus norvegicus [12]) was 114 mmHg and the Activity (Rattus norvegicus [13]) was 117 mmHg. For the same compound, the Activity (Rattus norvegicus [14]) was 105 mmHg, the Activity (Rattus norvegicus [15]) was 98 mmHg and the Activity (Rattus norvegicus [16]) was 96 mmHg. For the same compound, the Activity [17] was “Dose-dependent effect”.
`COc1ccccc1N1CCN(CC(O)CN2CCC(c3ccccc3)(c3ccccc3)C2=O)CC1.Cl.Cl` (centres undefined) gave an Activity (Rattus norvegicus [18]) of 122 mmHg, an Activity (Rattus norvegicus [19]) of 118 mmHg and an Activity (Rattus norvegicus [20]) of 104 mmHg. For the same compound, the Activity (Rattus norvegicus [21]) was 102.5 mmHg.
Compound `Cl.Cl.O=C1N(CC(O)CN2CCN(c3ccccc3)CC2)CCC1(c1ccccc1)c1ccccc1` (centres undefined) has an Activity (Rattus norvegicus [22]) of 135.5 mmHg, an Activity (Rattus norvegicus [23]) of 118.6 mmHg and an Activity (Rattus norvegicus [24]) of 116.5 mmHg. The Activity (Rattus norvegicus [25]) was 113.5 mmHg and the Activity (Rattus norvegicus [26]) was 109.5 mmHg.
`COc1ccc(N2CCN(CC(O)CN3CCC(c4ccccc4)(c4ccccc4)C3=O)CC2)cc1.Cl.Cl` (centres undefined) gave an Activity (Rattus norvegicus [27]) of 126.6 mmHg, an Activity (Rattus norvegicus [28]) of 115.2 mmHg and an Activity (Rattus norvegicus [29]) of 107.6 mmHg. For the same compound, the Activity (Rattus norvegicus [30]) was 107 mmHg, the Activity (Rattus norvegicus [31]) was 96.4 mmHg and the Activity (Rattus norvegicus [32]) was 89.8 mmHg. The Activity (Rattus norvegicus [33]) was 88.2 mmHg and the Activity (Rattus norvegicus [34]) was 88.2 mmHg.

— ChEMBL document CHEMBL1154048, “Design, synthesis and pharmacological evaluation of new 1-[3-(4-arylpiperazin-1-yl)-2-hydroxy-propyl]-3,3-diphenylpyrrolidin-2-one derivatives with antiarrhythmic, antihypertensive, and alpha-adrenolytic activity” (Eur J Med Chem, 2009)
